Laboratory results published in ChEMBL document CHEMBL1156933, “Studies of benzothiophene template as potent factor IXa (FIXa) inhibitors in thrombosis” (J Med Chem, 2010).

Tests used:
Coagulation factor IX = Coagulation factor IX (Homo sapiens, UniProt P00740); assay: Inhibition of human recombinant factor 9a by amidolytic assay
Coagulation factor X = Coagulation factor X (Homo sapiens, UniProt P00742); assay: Inhibition of factor 10 by amidolytic assay
How it was run: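 Done by a previously published literature method. IC50 values are the mean of at least three experiments, with variation among results under 10%.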

Sequence of Coagulation factor X (P00742 41-179 limits assumed): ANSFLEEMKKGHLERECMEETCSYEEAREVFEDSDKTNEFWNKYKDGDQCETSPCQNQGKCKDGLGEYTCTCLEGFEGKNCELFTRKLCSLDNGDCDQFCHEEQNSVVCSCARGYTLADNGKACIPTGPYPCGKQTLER
Sequence of Coagulation factor X (P00742 235-488 limits assumed): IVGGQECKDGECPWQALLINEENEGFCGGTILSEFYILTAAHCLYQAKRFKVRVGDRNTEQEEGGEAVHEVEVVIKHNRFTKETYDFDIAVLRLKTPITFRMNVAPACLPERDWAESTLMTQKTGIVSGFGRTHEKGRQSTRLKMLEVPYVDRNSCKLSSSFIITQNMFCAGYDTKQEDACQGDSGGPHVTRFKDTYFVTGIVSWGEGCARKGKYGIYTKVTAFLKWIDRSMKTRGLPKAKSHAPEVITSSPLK
Sequence of Coagulation factor IX (P00740 47-191 limits assumed): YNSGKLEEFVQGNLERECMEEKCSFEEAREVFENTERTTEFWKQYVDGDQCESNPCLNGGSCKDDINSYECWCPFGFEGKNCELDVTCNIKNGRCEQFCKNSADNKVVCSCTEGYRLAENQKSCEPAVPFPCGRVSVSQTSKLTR
Sequence of Coagulation factor IX (P00740 227-461 limits assumed): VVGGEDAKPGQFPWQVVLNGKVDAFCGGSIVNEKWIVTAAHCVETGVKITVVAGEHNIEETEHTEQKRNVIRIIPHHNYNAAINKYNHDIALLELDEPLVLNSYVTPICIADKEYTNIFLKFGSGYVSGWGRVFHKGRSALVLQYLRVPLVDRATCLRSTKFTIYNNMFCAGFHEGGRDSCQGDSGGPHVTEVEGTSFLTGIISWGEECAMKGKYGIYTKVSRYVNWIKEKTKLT

| SMILES | Ki (Coagulation factor IX) | Ki (Coagulation factor X) |
| --- | --- | --- |
| N=C(N)c1cc2cc(-c3ccccc3)ccc2s1 | 8 µM |  |
| N=C(N)c1cc2c(-c3ccccc3)cccc2s1 | 1.6 µM |  |
| COC(=O)CC(Oc1ccc2cc(C(=N)N)sc2c1)c1ccc(Cl)cc1 (stereo unspecified) | 0.028 µM | 0.033 µM |
| N=C(N)c1cc2ccc(OCc3ccc(F)c(F)c3)cc2s1 | 0.45 µM | 5.7 µM |
| N=C(N)c1cc2ccc(OCc3ccc(Cl)cc3)cc2s1 | 0.45 µM | 2.9 µM |
| N=C(N)c1cc2ccc(OCc3cccnc3)cc2s1 | 1.05 µM | 3.35 µM |
| N=C(N)c1cc2ccc(OCc3cccs3)cc2s1 | 0.35 µM | 1.15 µM |
| CC(Oc1ccc2cc(C(=N)N)sc2c1)c1ccc(F)cc1 (stereo unspecified) | 11.3 µM |  |
| N=C(N)c1cc2ccc(OCc3ccccc3Cl)cc2s1 | 7.2 µM |  |
| N=C(N)c1cc2c(OCc3ccccc3)cccc2s1 | 1.5 µM | 6 µM |
| CCOC(=O)COc1ccc2cc(C(=N)N)sc2c1 | 3.8 µM | 0.6 µM |
| COc1ccc(-c2ccc3sc(C(=N)N)cc3c2)cc1OC | 5.9 µM | 11.9 µM |
| COc1ccc(-c2ccc3cc(C(=N)N)sc3c2)cc1OC | 24.2 µM |  |
| COc1ccccc1COc1ccc2cc(C(=N)N)sc2c1 | 26.9 µM |  |
| COC(=O)c1ccc(COc2ccc3cc(C(=N)N)sc3c2)cc1 | 11.3 µM |  |
| N=C(N)c1cc2c(I)cccc2s1 | 0.95 µM | 22 µM |
| CCOC(=O)COc1cccc2sc(C(=N)N)cc12 | 11.9 µM |  |
| N=C(N)c1cc2ccc(OCCc3ccccc3)cc2s1 | 21.6 µM |  |
| Cc1ccc(COc2ccc3cc(C(=N)N)sc3c2)cc1 | 0.9 µM | 7.9 µM |
| N=C(N)c1cc2c(OCc3nc4ccccc4s3)cccc2s1 | 0.8 µM | 2.6 µM |
